High-throughput results deposited in PubChem BioAssay by several laboratories.
This is a sample that favours compounds with a hit; in the whole collection about 1.3% have one here.
PLC-gamma1 inh = PLC-gamma1 enzyme inhibitors, primary screen, biochemical, fluorescence, purified enzyme; 1-phosphatidylinositol 4,5-bisphosphate phosphodiesterase gamma-1 (Homo sapiens), P19174; fluorogenic substrate; inhibition, % at 12.2 µM; 370,000 compounds, 0.84% hits; AID 720700, 2013
Arrestin-AP2 inh = inhibitors of beta-arrestin/AP2 binding, primary screen, biochemical, GPCR trafficking, flow cytometry; beta-arrestin 1 C-terminal peptide binding to AP2 beta2-adaptin appendage (human); FITC-arrestin peptide / GST-AP2 beads; AP2 beta2 appendage carries R879A mutation; inhibition, % at 10 µM; 340,000 compounds, 0.31% hits; AID 504490, 2011;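 active means inhibition above a set limit, near 3 SD of compounds lacking own fluorescence, cut at about 54% in these data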;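 further: plate controls were DMSO wells for no effect and 5 µM unlabelled arrestin peptide for full effect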
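System: GST-tagged AP2 beta2-adaptin appendage (R879A) on 4 µm glutathione beads / Reagent: FITC-arrestin peptide, 50 nM / Detection: HyperCyt-sampled flow cytometry, FL1 channel, ex 488/em 535 nm / Timing: 12 min plus 1 h, RT / Buffer or medium: PBS plus Tween 20 (0.05%) and BSA (0.1%)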
NTR1 agonist = agonists of human NTR1, primary screen, imaging, U2OS cells, beta-arrestin-GFP, high content; NTR1-U2OS beta-arrestin-GFP spot imaging, agonist mode; activation, % at 20 µM; 330,000 compounds, 0.17% hits;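 active means activation at or above 40% of the spot to cytoplasm intensity ratio, with at least 20 cells analyzed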;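 further: 0% = DMSO without peptide and 100% = 100 nM NTR1 peptide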
PLCb3 inh = human PLC-beta3 inhibitors, primary screen, biochemical, fluorescence. AID 720704, 2013. inhibition, % at 12.2 µM. 1-phosphatidylinositol 4,5-bisphosphate phosphodiesterase beta-3 (Homo sapiens), Q01970. Purified PLC-beta3, fluorogenic substrate. 370,000 compounds, 0.18% hits; in the data active means inhibition above about 11%;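 further: 0% = median of compound wells on plate and 100% = full blocker control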
PLCg1 ctr = PLC-gamma1 enzyme inhibitors, counter-screen for PLC-beta3 inhibitor project, biochemical, fluorescence. inhibition, % at 12.3 µM. shares compounds with PLC-gamma1 inh. 3,300 compounds, 3.1% hits. purified PLC-gamma1, fluorogenic substrate
PLCbeta3 conf = PLC-beta3 inhibitor confirmation, biochemical, fluorescence, purified enzyme | 3,300 compounds, 1% hits | inhibition, % at 12.3 µM | shares compounds with PLC-gamma1 inh | AID 743261, 2014 | fluorogenic substrate fluorescence; in the data active means inhibition above about 11%
Numbers without * were called inactive. Unless noted, no stated cut-off is given here; in the data, active means inhibition above about 9.5%; inactive means the rest.

Results for CCCCCCC1CC(CSC(=N)N)OC1=O (stereo not drawn) ?
PLC-gamma1 inh: 11*; Arrestin-AP2 inh: 2; NTR1 agonist: 2; PLCb3 inh: 6; PLCg1 ctr: 7; PLCbeta3 conf: 0

Results for OC(COc1ccc(OCc2ccccc2)cc1)CN1CCOCC1 (stereo not drawn) ?
PLC-gamma1 inh: 9.7*; Arrestin-AP2 inh: 7; NTR1 agonist: 0; PLCb3 inh: 9; PLCg1 ctr: -3; PLCbeta3 conf: 2

Results for O/N=C(/c1ccccc1)c1cc2cc(Br)cc(Br)c2o1 ?
PLC-gamma1 inh: 12*; Arrestin-AP2 inh: -4; NTR1 agonist: 17; PLCb3 inh: 1; PLCg1 ctr: -4; PLCbeta3 conf: -8

Results for Cc1sc2nc(CN3CCOCC3)nc(NS(=O)(=O)c3ccccc3)c2c1C ?
PLC-gamma1 inh: -9; Arrestin-AP2 inh: 7; NTR1 agonist: -2; PLCb3 inh: -12

How did N#Cc1ccc(/C=C2\CC3(OC(=O)C4CCCC4)CCCN2C3)cc1 (stereo not drawn) do in these assays?
PLC-gamma1 inh: 0; PLCb3 inh: -4

How did Cc1cc(C)cc(NC(=O)CCNC(=O)c2ccc([N+](=O)[O-])cc2)c1 do in these assays?
PLC-gamma1 inh: 10*; Arrestin-AP2 inh: 3; PLCb3 inh: -3; PLCg1 ctr: -8; PLCbeta3 conf: -6

What do the screens show for `CCn1c(CNc2ccc(F)cc2)nnc1SCC(=O)Nc1ccccc1OC`?
PLC-gamma1 inh: 11*; Arrestin-AP2 inh: 9; NTR1 agonist: -3; PLCb3 inh: 5; PLCg1 ctr: -7; PLCbeta3 conf: -2

What do the screens show for `O=C(CC1Sc2ccccc2NC1=O)Nc1cccc(C(=O)O)c1` (stereo not drawn)?
PLC-gamma1 inh: 12*; Arrestin-AP2 inh: 11; NTR1 agonist: -1; PLCb3 inh: 10; PLCg1 ctr: 4; PLCbeta3 conf: 2

What do the screens show for `S=C(Nc1ccccc1)c1ccccn1`?
PLC-gamma1 inh: 11*; Arrestin-AP2 inh: 0; NTR1 agonist: 3; PLCb3 inh: 12*; PLCg1 ctr: -4; PLCbeta3 conf: 0

Results for O=C(CN1C(=O)c2ccccc2S1(=O)=O)N1CCN(c2ccc(F)cc2)CC1 ?
PLC-gamma1 inh: 11*; Arrestin-AP2 inh: 6; NTR1 agonist: 4; PLCb3 inh: 7; PLCg1 ctr: -5; PLCbeta3 conf: -3

How did CC(=O)Nc1ccc(NC(=O)CSc2nnc(-c3cccs3)o2)cc1 do in these assays?
PLC-gamma1 inh: -2; PLCb3 inh: -9

Results for COc1ccc(S(=O)CC(=O)Nc2ccccc2Cl)cc1 (stereo not drawn) ?
PLC-gamma1 inh: 4; Arrestin-AP2 inh: 14; NTR1 agonist: 1; PLCb3 inh: 5

Results for COc1cccc(CNS(=O)(=O)c2cc(Br)ccc2Br)c1OC ?
PLC-gamma1 inh: 4; PLCb3 inh: -4

Results for COCC(=O)Nc1ccccc1C(=O)Nc1ccc(OC)cc1 ?
PLC-gamma1 inh: 11*; Arrestin-AP2 inh: 8; NTR1 agonist: 0; PLCb3 inh: 1; PLCg1 ctr: -7; PLCbeta3 conf: -1

Results for COc1ccc(NC(C)=O)c2nc(C)c(C)nc12 ?
PLC-gamma1 inh: -2; Arrestin-AP2 inh: 8; NTR1 agonist: 0; PLCb3 inh: -1

How did CCN=C1NC(c2ccccc2C(F)(F)F)C(C(=O)OC)=C(C)N1Cc1ccc(C(F)(F)F)cc1 (stereo not drawn) do in these assays?
PLC-gamma1 inh: -5; PLCb3 inh: -6

How did Cc1cc(NC(=O)C2C3C(=O)N(Cc4ccc(Cl)cc4)C(C(=O)NCc4ccccc4)C34C=CC2(C)O4)no1 (stereo not drawn) do in these assays?
PLC-gamma1 inh: 10*; Arrestin-AP2 inh: 13; NTR1 agonist: 0; PLCb3 inh: 13*; PLCg1 ctr: -4; PLCbeta3 conf: -2

How did C[C@@H]1[C@H](c2ccccc2)OC(O)([C@H](Cc2ccccc2)NC(=O)OC(C)(C)C)CN1C (stereo partly drawn) do in these assays?
PLC-gamma1 inh: -1; PLCb3 inh: 0

What do the screens show for `CC1CN(C(=O)c2cccc(S(=O)(=O)N3CCN(c4ccc(F)cc4)CC3)c2)CC(C)O1` (stereo not drawn)?
PLC-gamma1 inh: 5; Arrestin-AP2 inh: 12; NTR1 agonist: -1; PLCb3 inh: -8

What do the screens show for `Cc1sc2ccccc2c1CNC[C@H]1O[C@@H](n2ccc(N)nc2=O)[C@H](O)[C@@H]1O`?
PLC-gamma1 inh: 5; PLCb3 inh: 1

Results for Cc1ccc(S(=O)(=O)NC(C)(C)CSc2nncn2N)cc1 ?
PLC-gamma1 inh: 11*; Arrestin-AP2 inh: 6; NTR1 agonist: -2; PLCb3 inh: 3; PLCg1 ctr: 0; PLCbeta3 conf: 2

Results for CCC(CO)N=CC1=C(O)CC(C)(C)CC1=O (stereo not drawn) ?
PLC-gamma1 inh: 1; Arrestin-AP2 inh: -11; NTR1 agonist: 1; PLCb3 inh: 9

How did CC(NCc1cccc(OCc2ccccc2)c1)C(O)c1ccccc1 (stereo not drawn) do in these assays?
PLC-gamma1 inh: 1; Arrestin-AP2 inh: 14; NTR1 agonist: 3; PLCb3 inh: 2

How did CCn1c(C)nnc1SCC(=O)Nc1ccc2c(c1)OCCO2 do in these assays?
PLC-gamma1 inh: 9.9*; Arrestin-AP2 inh: -3; NTR1 agonist: 0; PLCb3 inh: 0; PLCg1 ctr: -9; PLCbeta3 conf: 1

How did Cc1c(CCOC(=O)C23CC4CC(CC(C)(C4)C2)C3)sc[n+]1CC(=O)c1ccccc1 do in these assays?
PLC-gamma1 inh: 12*; Arrestin-AP2 inh: -13; NTR1 agonist: 37; PLCb3 inh: 2; PLCg1 ctr: 1; PLCbeta3 conf: 1

Results for CC(C)(C)OC(=O)NCc1ccc(NC(=O)c2nc[nH]c2C(=O)NCCNC(=O)c2[nH]cnc2C(=O)Nc2ccc(CNC(=O)OC(C)(C)C)cc2)cc1 ?
Arrestin-AP2 inh: 0; NTR1 agonist: 4

Results for CCNC(=O)C[C@H]1CC[C@H]2[C@@H](COc3ccc(NC(=O)c4ccc5c(c4)OCO5)cc3C(=O)N2C)O1 ?
PLC-gamma1 inh: 9.6*; PLCb3 inh: 4; PLCg1 ctr: 15*; PLCbeta3 conf: 14*

What do the screens show for `COc1ccc(NS(=O)(=O)c2cccc(C(=O)NCCCn3ccnc3)c2)cc1`?
PLC-gamma1 inh: 11*; Arrestin-AP2 inh: 24; NTR1 agonist: 0; PLCb3 inh: 3; PLCg1 ctr: -4; PLCbeta3 conf: -7

What do the screens show for `Cc1ccc(C)c(OCC(O)CN2CCC(C)CC2)c1C` (stereo not drawn)?
PLC-gamma1 inh: 11*; Arrestin-AP2 inh: 7; NTR1 agonist: 4; PLCb3 inh: 2; PLCg1 ctr: -4; PLCbeta3 conf: -5
